Reference: ChEMBL document CHEMBL1127554, “Design, synthesis, and study of 9-substituted ellipticine and 2-methylellipticinium analogues as potential CNS-selective antitumor agents” (1994)

How the values were obtained:
[1] = test system: Tumor Cell line; test: LC50 was given In vitro as -50% percent growth (PG), measured as concentration of compound required to inhibit disease oriented human tumor cell line panels; Value ranges from 4.68-100; format: functional; conditions: read-out: LC50 (the source's name)
Outline: (§1)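 Human tumor cell line panel tested in vitro. Percent growth (PG) plotted against log drug concentration to give dose-response curves. LC50 is the concentration where PG equals -50%; GI50 and TGI are taken at +50% and 0%. Values are means across the full panel, with values beyond the tested limits (> or <) included in the mean.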

[2] = test system: Tumor Cell line; test: GI50 was measured In vitro as the ratio of the mean activity for all non-CNS tumor cell lines over the mean activity of the CNS tumor subpanel (eight cell lines); format: functional, Homo sapiens
Outline: (§2)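 Ratio of the mean activity (μM) over all non-CNS tumour cell lines (ca. 40-50 lines) to the mean activity (μM) of the CNS subpanel (eight lines). Activity was taken from PG vs log concentration curves: GI50 at PG +50%, TGI at PG 0%.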

[3] = test system: Tumor Cell line; test: TGI was measured In vitro as the ratio of the mean activity for all non-CNS tumor cell lines over the mean activity of the CNS tumor subpanel (eight cell lines); format: functional, Homo sapiens; outline: as §2
[4] = test system: Tumor Cell line; test: LC50 was measured In vitro as the ratio of the mean activity for all non-CNS tumor cell lines over the mean activity of the CNS tumor subpanel (eight cell lines); format: functional, Homo sapiens
Outline: (§3)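 Same PG dose-response panel. LC50 (μM) is averaged separately over the non-CNS lines (ca. 40-50 lines) and the CNS subpanel (eight lines). The ratio is the non-CNS mean divided by the CNS mean.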

[5] = test system: Tumor Cell line; test: GI50 was given In vitro as +50% percent growth (PG), measured as concentration of compound required to inhibit disease oriented human tumor cell line panels; Value ranges from 0.23-29.5; format: functional
Outline: (§4)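 Human tumour cell line panel; percent growth plotted against log drug concentration to give dose-response curves. GI50 is the concentration giving PG +50%, and TGI the concentration giving PG 0%. Values are mean inhibitory concentrations over the entire panel. PG values at either limit (> or <) are included in the mean.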

[6] = test system: Tumor Cell line; test: LC50 was given In vitro as -50% percent growth (PG), measured as concentration of compound required to inhibit disease oriented human tumor cell line panels; Value ranges from 67.61->100; format: functional; conditions: read-out: LC50 (the source's name); outline: as §1
[7] = test system: Tumor Cell line; test: LC50 was given In vitro as -50% percent growth (PG), measured as concentration of compound required to inhibit disease oriented human tumor cell line panels; Value ranges from 5.6->100; format: functional; conditions: read-out: LC50 (the source's name)
[8] = test system: Tumor Cell line; test: TGI was given In vitro as 0% percent growth (PG), measured as concentration of compound required to inhibit disease oriented human tumor cell line panels; Value ranges from 0.65->100; format: functional
[9] = test system: Tumor Cell line; test: GI50 was given In vitro as +50% percent growth (PG), measured as concentration of compound required to inhibit disease oriented human tumor cell line panels; Value ranges from 0.19->100; format: functional
[10] = test system: Tumor Cell line; test: TGI was given In vitro as 0% percent growth (PG), measured as concentration of compound required to inhibit disease oriented human tumor cell line panels; Value ranges from 0.30->100; format: functional
[11] = test system: Tumor Cell line; test: GI50 was given In vitro as +50% percent growth (PG), measured as concentration of compound required to inhibit disease oriented human tumor cell line panels; Value ranges from 0.02->100; format: functional; outline: as §4
[12] = test system: Tumor Cell line; test: LC50 was given In vitro as -50% percent growth (PG), measured as concentration of compound required to inhibit disease oriented human tumor cell line panels; Value ranges from 1.20->100; format: functional; conditions: read-out: LC50 (the source's name)
[13] = TGI was measured in vitro as the ratio of the mean activity for all non-CNS tumor cell lines over the mean activity of the CNS tumor subpanel (eight cell lines); format: functional; outline: as §2
[14] = test system: Tumor Cell line; test: GI50 was given in vitro as +50% percent growth (PG), measured as concentration of compound required to inhibit disease oriented human tumor cell line panels; Value ranges from 1.58-11.22; format: functional; outline: as §4
[15] = GI50 was measured in vitro as the ratio of the mean activity for all non-CNS tumor cell lines over the mean activity of the CNS tumor subpanel (eight cell lines); format: functional; outline: as §2
[16] = test system: Tumor Cell line; test: LC50 was given in vitro as -50% percent growth (PG), measured as concentration of compound required to inhibit disease oriented human tumor cell line panels; Value ranges from 5.50->100; format: functional; conditions: read-out: LC50 (the source's name); outline: as §1
[17] = test system: Tumor Cell line; test: TGI was given in vitro as 0% percent growth (PG), measured as concentration of compound required to inhibit disease oriented human tumor cell line panels; Value ranges from 2.95-54.95; format: functional; outline: as §4
[18] = LC50 was measured in vitro as the ratio of the mean activity for all non-CNS tumor cell lines over the mean activity of the CNS tumor subpanel (eight cell lines); format: functional; outline: as §3
[19] = test system: Tumor Cell line; test: LC50 was given In vitro as -50% percent growth (PG), measured as concentration of compound required to inhibit disease oriented human tumor cell line panels; Value ranges from 8.13->76; format: functional; conditions: read-out: LC50 (the source's name); outline: as §1
[20] = test system: Tumor Cell line; test: TGI was given In vitro as 0% percent growth (PG), measured as concentration of compound required to inhibit disease oriented human tumor cell line panels; Value ranges from 3.24-37.15; format: functional; outline: as §4
[21] = test system: Tumor Cell line; test: GI50 was given In vitro as +50% percent growth (PG), measured as concentration of compound required to inhibit disease oriented human tumor cell line panels; Value ranges from 1.38-15.14; format: functional; outline: as §4
[22] = test system: Tumor Cell line; test: GI50 was given In vitro as +50% percent growth (PG), measured as concentration of compound required to inhibit disease oriented human tumor cell line panels; Value ranges from 0.62-2.95; format: functional; outline: as §4
[23] = test system: Tumor Cell line; test: LC50 was given In vitro as -50% percent growth (PG), measured as concentration of compound required to inhibit disease oriented human tumor cell line panels; Value ranges from 12.30->100; format: functional; conditions: read-out: LC50 (the source's name); outline: as §1
[24] = test system: Tumor Cell line; test: LC50 was given In vitro as -50% percent growth (PG), measured as concentration of compound required to inhibit disease oriented human tumor cell line panels; format: functional; conditions: read-out: LC50 (the source's name); outline: as §1
[25] = test system: Tumor Cell line; test: GI50 was given In vitro as +50% percent growth (PG), measured as concentration of compound required to inhibit disease oriented human tumor cell line panels; Value ranges from 0.22-52.48; format: functional; outline: as §4
[26] = test system: Tumor Cell line; test: LC50 was given In vitro as -50% percent growth (PG), measured as concentration of compound required to inhibit disease oriented human tumor cell line panels; Value ranges from 22.91->55; format: functional; conditions: read-out: LC50 (the source's name); outline: as §1
[27] = test system: Tumor Cell line; test: GI50 was given In vitro as +50% percent growth (PG), measured as concentration of compound required to inhibit disease oriented human tumor cell line panels; Value ranges from 0.51-12.88; format: functional; outline: as §4

For `CCOc1ccc2[nH]c3c(C)c4ccncc4c(C)c3c2c1`, the CC50 [1] was > 8.32 µM, the GI50 ratio [2] was 0.89 and the TGI ratio [3] was 1.32. It also gave an LC50 ratio [4] of 1.7.
Molecule `CC(=O)[O-].Cc1c2cc[n+](C)cc2c(C)c2c1[nH]c1ccc(Oc3ccccc3)cc12` has a GI50 ratio [2] of 3.48, a TGI ratio [3] of 3.06 and a GI50 [5] of 1.82 µM. The CC50 [6] was > 97.7 µM.
For `CC(=O)[O-].CCOc1ccc2[nH]c3c(C)c4cc[n+](C)cc4c(C)c3c2c1`, the GI50 ratio [2] was 5.92, the TGI ratio [3] was 7.08 and the CC50 [7] was > 74.1 µM. For the same molecule, the TGI [8] was > 19.5 µM and the GI50 [9] was > 2.34 µM.
In the case of `CC(=O)[O-].COc1ccc2[nH]c3c(C)c4cc[n+](C)cc4c(C)c3c2c1`, the GI50 ratio [2] is reported as 16.7, the TGI ratio [3] is reported as 33.9 and the TGI [10] is reported as > 14.8 µM. For the same molecule, the GI50 [11] was > 1.86 µM and the CC50 [12] was > 49 µM.
For `Cc1c2ccncc2c(C)c2c1[nH]c1ccc(OC(C)(C)C)cc12`, the TGI ratio [13] was 1.17, the GI50 [14] was 2.57 µM and the GI50 ratio [15] was 1.1. The CC50 [16] was > 32.4 µM, the TGI [17] was 7.24 µM and the LC50 ratio [18] was 0.98 µM.
For `Cc1c2ccncc2c(C)c2c1[nH]c1ccc(O)c(OCC(F)(F)F)c12`, the GI50 ratio [2] was 1.07, the TGI ratio [3] was 0.98 and the CC50 [19] was > 42.7 µM. For the same molecule, the TGI [20] was 15.8 µM and the GI50 [21] was 5.89 µM.
Work on `Cc1c2cc[n+](C)cc2c(C)c2c1[nH]c1ccc(OCC(F)(F)F)cc12.[I-]` yielded a GI50 ratio [2] of 6.26, a TGI ratio [3] of 9.11 and a GI50 [22] of 1.58 µM. The CC50 [23] was > 79.4 µM.
For `CC(=O)[O-].Cc1c2cc[n+](C)cc2c(C)c2c1[nH]c1ccc(OCC(F)(F)F)cc12`, the CC50 [24] was > 100 µM, the GI50 ratio [2] was 12.9 and the TGI ratio [3] was 13.7. It also gave a GI50 [25] of 3.47 µM.
With `Cc1c2cc[n+](C)cc2c(C)c2c1[nH]c1ccc(O)c(OCC(F)(F)F)c12.[I-]` the GI50 ratio [2] was 5.65, the TGI ratio [3] was 3.89 and the CC50 [26] was > 50.1 µM. For the same molecule, the GI50 [27] was 2.24 µM and the LC50 ratio [4] was 1.35.
